# Measurements taken from ChEMBL document CHEMBL3774382, “Design and synthesis of small molecule-sulfotyrosine mimetics that inhibit HIV-1 entry” (Bioorg Med Chem, 2016).
# Test system: Human immunodeficiency virus 1
# Experiment: Antiviral activity against HIV1 CCR5-tropic strain YU2 infected in human 293T cells after 48 hrs by neutralization assay
# Format: functional, cell-based
# Details: Human immunodeficiency virus 1, isolate YU2, HEK-293T; call rule not given here
# In short: (§1)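 Env-pseudotyped virus made by transfecting 293T cells with SG3denv plus an HIV-1 env plasmid. Medium changed at 24 h, supernatant harvested at 48 h, 0.45 μm filtered, stored at −80 °C. Two-fold serial inhibitor dilutions mixed with virus, then TZM-bl cells added. Incubated at 37 °C, 5% CO₂, fresh medium at 24 h. Luciferase read after lysis at 48 h post-infection. Single round. Tested up to 400 μM.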
row,SMILES,IC50 [µM]
1,CC1=NN(c2nc(-c3ccc(C(F)(F)F)cc3)cs2)C(=O)/C1=N/Nc1ccc(S(=O)(=O)O)cc1,139
2,COc1ccc(-c2csc(N3N=C(c4ccccc4)/C(=N/Nc4cc(S(=O)(=O)O)cc5cc(S(=O)(=O)O)cc(S(=O)(=O)O)c45)C3=O)n2)cc1,80.8
3,COc1ccc(-c2csc(N3N=C(C)/C(=N/Nc4cc(S(=O)(=O)O)cc5cc(S(=O)(=O)O)cc(S(=O)(=O)O)c45)C3=O)n2)cc1,47.6
4,CC1=NN(c2nc(-c3ccc(C)cc3)cs2)C(=O)/C1=N\Nc1ccc(S(=O)(=O)O)cc1,126
5,CC1=NN(c2nc(-c3cccc(Cl)c3)cs2)C(=O)/C1=N/Nc1ccc(S(=O)(=O)O)cc1,432
6,COc1ccc(-c2csc(N3N=C(C(F)(F)F)/C(=N/Nc4ccc5c(S(=O)(=O)O)cc(S(=O)(=O)O)cc5c4)C3=O)n2)cc1,298
7,CC1=NN(c2nc(-c3ccc(O)c(O)c3)cs2)C(=O)/C1=N/Nc1ccc(S(=O)(=O)O)cc1,512
8,COc1ccc(OC)c(-c2csc(N3N=C(C)/C(=N\Nc4ccc(S(=O)(=O)O)cc4)C3=O)n2)c1,189
9,CC1=NN(c2nc(-c3ccc(C(F)(F)F)cc3)cs2)C(=O)/C1=N\Nc1cc(S(=O)(=O)O)cc2cc(S(=O)(=O)O)cc(S(=O)(=O)O)c12,91.9
10,O=C1/C(=N\Nc2cc(S(=O)(=O)O)cc3cc(S(=O)(=O)O)cc(S(=O)(=O)O)c23)C(c2ccccc2)=NN1c1nc(-c2ccccc2)cs1,148
11,CC1=NN(c2nc(-c3ccc(OC(F)(F)F)cc3)cs2)C(=O)/C1=N/Nc1ccc(S(=O)(=O)O)cc1,400

# Test system: Human immunodeficiency virus 1
# Experiment: Antiviral activity against HIV1 CCR5-tropic strain YU2 infected in human 293T cells at 500 uM after 48 hrs by neutralization assay
# Format: functional, cell-based, isolate YU2
# Details: not given
row,SMILES,IC50
1,COc1ccc(-c2csc(N3N=C(C)/C(=N\Nc4ccc(CS(=O)(=O)O)cc4)C3=O)n2)cc1,Not Active
2,CC1=NN(c2nc(-c3ccc(S(=O)(=O)O)cc3)cs2)C(=O)/C1=N/Nc1ccc(S(=O)(=O)O)cc1,Not Active

# Test system: Human immunodeficiency virus 1
# Experiment: Antiviral activity against HIV1 CCR5-tropic strain YU2 infected in human 293T cells at 400 uM after 48 hrs by neutralization assay
# Format: functional, cell-based, isolate YU2
# Details: not given
# In short: as §1
row,SMILES,IC50
1,CC1=NN(c2nc(-c3ccccc3)cs2)C(=O)/C1=N\Nc1cc(S(=O)(=O)O)cc2cc(S(=O)(=O)O)cc(S(=O)(=O)O)c12,Not Active

# Test system: Human immunodeficiency virus 1
# Experiment: Antiviral activity against HIV1 JRCSF infected in human 293T cells after 48 hrs by neutralization assay
# Format: functional, cell-based
# Details: Human immunodeficiency virus 1, JRCSF ISOLATE, HEK-293T
# In short: as §1
row,SMILES,IC50 [µM]
1,COc1ccc(-c2csc(N3N=C(c4ccccc4)/C(=N/Nc4cc(S(=O)(=O)O)cc5cc(S(=O)(=O)O)cc(S(=O)(=O)O)c45)C3=O)n2)cc1,32.3
2,COc1ccc(-c2csc(N3N=C(C)/C(=N/Nc4cc(S(=O)(=O)O)cc5cc(S(=O)(=O)O)cc(S(=O)(=O)O)c45)C3=O)n2)cc1,27
3,CC1=NN(c2nc(-c3ccccc3)cs2)C(=O)/C1=N\Nc1cc(S(=O)(=O)O)cc2cc(S(=O)(=O)O)cc(S(=O)(=O)O)c12,47.6
4,CC1=NN(c2nc(-c3ccc(C(F)(F)F)cc3)cs2)C(=O)/C1=N\Nc1cc(S(=O)(=O)O)cc2cc(S(=O)(=O)O)cc(S(=O)(=O)O)c12,26.1
5,O=C1/C(=N\Nc2cc(S(=O)(=O)O)cc3cc(S(=O)(=O)O)cc(S(=O)(=O)O)c23)C(c2ccccc2)=NN1c1nc(-c2ccccc2)cs1,35.5

# Test system: Human immunodeficiency virus 1
# Experiment: Antiviral activity against HIV1 CXCR4-tropic strain HxB2 infected in human 293T cells after 48 hrs by neutralization assay
# Format: functional, organism-based
# Details: Human immunodeficiency virus 1, HxB2, HEK-293T
# In short: as §1
row,SMILES,IC50 [µM]
1,COc1ccc(-c2csc(N3N=C(c4ccccc4)/C(=N/Nc4cc(S(=O)(=O)O)cc5cc(S(=O)(=O)O)cc(S(=O)(=O)O)c45)C3=O)n2)cc1,18.7
2,COc1ccc(-c2csc(N3N=C(C)/C(=N/Nc4cc(S(=O)(=O)O)cc5cc(S(=O)(=O)O)cc(S(=O)(=O)O)c45)C3=O)n2)cc1,22.5
3,CC1=NN(c2nc(-c3ccccc3)cs2)C(=O)/C1=N\Nc1cc(S(=O)(=O)O)cc2cc(S(=O)(=O)O)cc(S(=O)(=O)O)c12,36.8
4,COc1ccc(-c2csc(N3N=C(C(F)(F)F)/C(=N/Nc4ccc5c(S(=O)(=O)O)cc(S(=O)(=O)O)cc5c4)C3=O)n2)cc1,80
5,CC1=NN(c2nc(-c3ccc(C(F)(F)F)cc3)cs2)C(=O)/C1=N\Nc1cc(S(=O)(=O)O)cc2cc(S(=O)(=O)O)cc(S(=O)(=O)O)c12,19.7
6,O=C1/C(=N\Nc2cc(S(=O)(=O)O)cc3cc(S(=O)(=O)O)cc(S(=O)(=O)O)c23)C(c2ccccc2)=NN1c1nc(-c2ccccc2)cs1,29.3

# Test system: Human immunodeficiency virus 1
# Experiment: Antiviral activity against HIV1 NL4-3 infected in human 293T cells after 48 hrs by neutralization assay
# Format: functional, organism-based
# Details: Human immunodeficiency virus 1, NL4-3, HEK-293T
# In short: as §1
row,SMILES,IC50 [µM]
1,COc1ccc(-c2csc(N3N=C(C(F)(F)F)/C(=N/Nc4ccc5c(S(=O)(=O)O)cc(S(=O)(=O)O)cc5c4)C3=O)n2)cc1,104

# Test system: Human immunodeficiency virus 1
# Experiment: Antiviral activity against HIV1 JRCSF infected in human 293T cells after at 400 uM 48 hrs by neutralization assay
# Format: functional, cell-based, JRCSF ISOLATE
# Details: not given
# In short: as §1
row,SMILES,IC50
1,COc1ccc(-c2csc(N3N=C(C(F)(F)F)/C(=N/Nc4ccc5c(S(=O)(=O)O)cc(S(=O)(=O)O)cc5c4)C3=O)n2)cc1,Not Active

# Test system: Human immunodeficiency virus 1
# Experiment: Antiviral activity against HIV1 dual CXCR4/CCR5-tropic strain 89.6 infected in human 293T cells at 400 uM after 48 hrs by neutralization assay
# Format: functional, organism-based
# Details: not given
# In short: as §1
row,SMILES,IC50
1,COc1ccc(-c2csc(N3N=C(C(F)(F)F)/C(=N/Nc4ccc5c(S(=O)(=O)O)cc(S(=O)(=O)O)cc5c4)C3=O)n2)cc1,Not Active

# Test system: not listed separately
# Experiment: Cytotoxicity against human TZM-bl cells
# Format: cell-based
# Details: read-out: LC50 (the source's name)
row,SMILES,CC50 [µM]
1,CC1=NN(c2nc(-c3ccccc3)cs2)C(=O)/C1=N\Nc1cc(S(=O)(=O)O)cc2cc(S(=O)(=O)O)cc(S(=O)(=O)O)c12,200

# Test system: not listed separately
# Experiment: Cytotoxicity against human TZM-bl cells at 500 uM
# Format: cell-based
# Details: not given
row,SMILES,Activity
1,COc1ccc(-c2csc(N3N=C(c4ccccc4)/C(=N/Nc4cc(S(=O)(=O)O)cc5cc(S(=O)(=O)O)cc(S(=O)(=O)O)c45)C3=O)n2)cc1,Non-toxic
2,O=C1/C(=N\Nc2ccc(S(=O)(=O)O)cc2)C(c2ccccc2)=NN1c1nc(-c2ccccc2)cs1,Non-toxic

# Test system: not listed separately
# Experiment: Therapeutic index, ratio of LC50 for human TZM-bl cells to IC50 for HIV1
# Format: cell-based
# Details: read-out: TI
row,SMILES,selectivity ratio
1,COc1ccc(-c2csc(N3N=C(c4ccccc4)/C(=N/Nc4cc(S(=O)(=O)O)cc5cc(S(=O)(=O)O)cc(S(=O)(=O)O)c45)C3=O)n2)cc1,> 30
2,CC1=NN(c2nc(-c3ccccc3)cs2)C(=O)/C1=N\Nc1cc(S(=O)(=O)O)cc2cc(S(=O)(=O)O)cc(S(=O)(=O)O)c12,< 10

# Test system: not listed separately
# Experiment: Cytotoxicity against human TZM-bl cells at 200 to 500 uM
# Format: cell-based
# Details: not given
row,SMILES,Activity
1,CC1=NN(c2nc(-c3ccccc3)cs2)C(=O)/C1=N\Nc1cc(S(=O)(=O)O)cc2cc(S(=O)(=O)O)cc(S(=O)(=O)O)c12,Toxic
